Source: PubChem BioAssay
Unmarked numbers belong to inactive results. Records with an inconclusive call do not appear. The source made the active and inactive calls.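 Rule for the calls, unless noted: active = RAM network inhibition above 8.4% in each of two replicates, 3 SD over the compound average; inconclusive = above 8.4% inhibition in only one replicate; inactive = 8.4% inhibition or less in each replicate.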 Non-standard residues stand in square brackets, D forms with d. Residues, ends and D or L forms follow the SMILES beside them. ξ: configuration not given here. *: point of attachment. Cbz = O=C(OCc1ccccc1)*; ξV = CC(C)C(N)C(=O)O; OtBu = CC(C)(C)O*

Tests used:
[1] = OD615 S. cerevisiae growth inhibition, permissive medium, pilot counter-assay, permissive growth control for S. cerevisiae lifespan shortening project (AID 705;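 active = growth inhibition above 25% in both replicates, a cutoff set 3 SD above the mean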); settings: OD615, 24 h, at 10 µM, active compounds read high
How it was run: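 Material: engineered DeaD yeast; Compound: one dose 10 µM, DMSO 0.25% final; Detection: absorbance (optical density) at 615 nm; Buffer or medium: permissive raffinose/galactose medium; Timing: 24 h exposure, 30 °C.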

[2] = Restrictive medium S. cerevisiae growth inhibition, OD615, pilot screen of yeast lifespan reduction project, restrictive growth control (AID 706;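 active = growth inhibition above a set limit, 3 SD over mean compound inhibition, in both replicates, cut at about 43% in these data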;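 note: modified DeaD lifespan yeast strain shifted to restrictive glucose medium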); settings: OD615, 48 h, at 10 µM, active compounds read high
How it was run: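 Buffer or medium: restrictive glucose medium (CSMM-D); test system: modified S. cerevisiae; doses: single dose of 10 µM compound final, 0.25% DMSO; schedule: 48 h compound exposure at 30 °C; detection: absorbance (optical density) measured at 615 nm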

[3] = viability gain of MRP-1-high H69AR cells under doxorubicin, pilot screen, MRP-1 activator project, CellTiter-Glo, duplicate (AID 807;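 active = viability increase at or above a cutoff of the median across tested compounds plus 3 SD, cut at about 8.5% in these data, passing the limit was not always enough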;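 note: compound pretreatment 18-22 h then 72 h combined with doxorubicin; 0% = doxorubicin alone and 100% = vehicle without doxorubicin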); settings: H69AR viability with doxorubicin, CellTiter-Glo luminescence; at 10 µM; active compounds read high
[4] = growth suppression of beta-catenin knockout HCT116, pilot screen, human colon tumor cells (AID 823;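 active = cell viability at or below a set limit in both duplicate runs, the limit being the all-compound median minus 4 SD, cut at about 23% in these data, passing the limit was not always enough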;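 note: 0% = wells killed by 20 µM Hyamine and 100% = untreated DMSO cell wells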); settings: CellTiter-Glo, 60 h, at 10 µM, active compounds read low
[5] = growth suppression of PTEN-deleted HCT116, pilot screen, cell-based, HCT116 clonal line, CellTiter-Glo (AID 824;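 active = viability at or below 27.92% in each of two runs, the all-compound median minus 4 SD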;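 note: 0% = 20 µM Hyamine control and 100% = vehicle cell control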); settings: 60 h, at 10 µM, active compounds read low
[6] = inhibitors of the yeast RAM network, pilot screen, dse1pr::URA3 reporter, 5-FOA selection (AID 869;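 active = inhibition over a set limit, the all-compound mean plus 3 SD, in both replicate runs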;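 note: 0% = DMSO wells with no growth and 100% = 10 µM 1-NA-PP1 with full growth; RAM network block rescues cells from 5-FOA so hits raise OD615 growth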); settings: S. cerevisiae dse1pr::URA3 5-FOA growth, OD615, 2 d; at 10 µM; active compounds read high; strain carries analog-sensitive mutant Cbk1 kinase
[7] = RAM signaling pathway blockade in yeast – S. cerevisiae, Pdr1DBD-CYC8 efflux-inhibited sensitized strain, primary screen (AID 1298);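 note: 0% = DMSO untreated cells without growth and 100% = 10 µM 1-NA-PP1 full growth; higher means more yeast growth rescued from 5-FOA killing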; settings: S. cerevisiae cbk1-as DSE1-URA3 strain, 5-FOA growth OD615, 2 d; at 50 µM; active compounds read high

SMILES	growth inhibition [1] [%]	growth inhibition [2] [%]	viability increase [3] [%]	viability [4]	viability [5]	inhibition [6] [%]	RAM network inhibition [7] [%]
CC1CC(C)CN(C(=O)C(NS(=O)(=O)c2ccc3c(c2)oc(=O)n3C)C(C)C)C1 (centres undefined)	-16	-5.28	-2.67	103%	93.6%	-0.355	6.92
COc1cc(C(=O)N2CCN(C(=O)C(Cc3cc(C)ccc3C)NC(C)=O)CC2)cc(OC)c1OC (centres undefined)	-24.3	-16.3	-2.13	97.7%	88.2%	1.05	1.42
Cc1cc(Nc2ccc(F)c(Cl)c2)n2nc(C)nc2n1	1.03	15.8	-3.61	97.2%	92.4%	1.94	0.68
N#CC1=C2SCN(Cc3ccccc3)CN2C(=O)CC1c1ccccc1F (centres undefined)	-3.35	15.7	-4.34	90.4%	88.4%	1.01	2.49
O=C(c1cc(-c2ccc(O)cc2)on1)N1CCc2ccccc2C1	-16.4	15.6	-4.4	93%	91.1%	0.875	-2.87
O=C(C1CCCN(S(=O)(=O)c2cccc3cccnc23)C1)N1CCN(c2ccccc2F)CC1 (centres undefined)	-5.55	7.3	-0.18	73.2%	76.5%	-0.265	2.98
CCOc1ccc(C2CC(c3cccc(Cl)c3)n3nc(N)nc3N2)cc1 (centres undefined)	5.36	7.05	-0.08	92%	88.2%	1.14	9.61
CCOCCCNC(=O)c1cc2c(=O)n3cccc(C)c3nc2n1C	-19.1	-15.2	-5.27	19% (active)	24.4% (active)	2.11	2.32
COCCSc1nc2c(c(=O)[nH]c(=O)n2C)n1Cc1cccc(C)c1	0.55	0.3	-1.81	90.2%	79.6%	1.57	4.44
CC(C)C(NC(=O)OCc1ccccc1)C(=O)NCC(=O)OC(C)(C)C (centres undefined) (Cbz-[ξV]-Gly-OtBu)	-5.84	-2.87	0.2	96.6%	95.2%	1.82	3.16
Cn1c(=O)c2c(nc(NCCc3ccccc3)n2Cc2ccc(F)cc2)n(C)c1=O	-4.81	-8.86	1.3	69.8%	55.3%	1.03	5.94
O=C(Cn1c(=O)sc2ccccc21)N1CCOCC1	-1.21	-4.46	-1.06	95.5%	102%	0.485	0.67
COc1ccc(NC(=O)c2nc3nc(C)cc(C(F)F)n3n2)cc1OC	-10.9	-6.71	2.09	108%	102%	0.885	1.05
C=CCNC(=O)C1CC(=O)N(c2ccc(C)cc2)C1 (centres undefined)	-10.6	-4.72	-3.08	93.9%	86.1%	0.995	4.77
CCn1c(=O)c2cc(C(=O)N3CCN(C(=O)c4ccco4)CC3)sc2c2ccccc21	-1.96	-0.815	-3.68	84%	86.3%	2.02	7.64
CC(NS(C)(=O)=O)C(c1cccs1)N1CCN(Cc2ccccc2)CC1 (centres undefined)	-7.18	11.4	-1.92	85.5%	87.3%	1.25	3.61

SMILES	growth inhibition [1] [%]	growth inhibition [2] [%]	viability increase [3] [%]	viability [4]	viability [5]	inhibition [6] [%]	RAM network inhibition [7] [%]
CC1Cc2ccccc2N1C(=O)c1ccc2snnc2c1 (centres undefined)	-1.7	-9.59	-3.96	95%	96.8%	0.79	6.74
COc1ccc(-n2nnc3c(=O)n(CC(=O)N4CCCc5ccccc54)cnc32)cc1	-1.22	-1.47	-0.27	95.2%	91.2%	2.3	1.61
CCC(SCC(=O)OC)C(=O)Nc1nnc(C(C)C)s1 (centres undefined)	1.46	8.39	-1.27	98.8%	98.1%	2.43	2.05
COc1ccccc1NC(=O)CSc1nc(O)cc(=O)n1-c1ccccc1OC	-0.915	-0.015	0.76	100%	100%	0.485	3.1
Cc1nn(C)c(C)c1S(=O)(=O)N(CC(=O)Nc1ccccn1)c1ccc(C(C)C)cc1	-2.97	-15.5	-1.21	80.1%	82.2%	2	-0.48
Cc1ccc(S(=O)(=O)CC(C)N2CCOCC2)c(S(=O)(=O)CC(C)N2CCOCC2)c1 (centres undefined)	-6.09	-0.82	1.48	97%	94.4%	0.7	1.89
CC(C)c1nnc(NC(=O)CSc2ncn[nH]2)s1	-14.4	-13.9	-0.74	98.3%	94.2%	0.135	1.34
COc1cccc(NC(=O)Nc2nnc(N3CCCCC3C)s2)c1 (centres undefined)	-2.52	-11.5	-4.53	88.8%	97.8%	1.83	4.22
O=C1c2ccccc2C(Nc2ccc(Cl)cn2)N1c1ccccn1 (centres undefined)	-15.4	0.32	-4.01	75.1%	81.1%	2.39	8.97
Cc1cnc(N)c2c(=O)oc3ccccc3c12	-0.41	24.5	-4.45	103%	92.8%	1.61	1.88
COc1ccc(NC(=O)N2CCC(c3ccccc3)C2)c(OC)c1 (centres undefined)	-3.06	9.96	1.59	90.9%	90.2%	0.67	-1.49
CCCOc1ccc(S(=O)(=O)NCc2ccc(OC)cc2)cc1	-0.685	-1.88	-1.41	103%	103%	0.925	7.26
C(=C\c1ccccc1)/CSc1nnc(-c2cccnc2)o1	8.71	32.7	0.3	99.9%	93.1%	0.04	0.25
O=C(NC1CCCc2ccccc21)C1CCN(C(=O)c2sccc2-n2cccc2)CC1 (centres undefined)	-5.99	-8.89	-4.24	84.7%	78.7%	-0.305	4.28
Cn1c(C(=O)N2CCCC2)cc2c(=O)n(C)c3ccccc3c21	-2.97	3.21	-3.32	102%	95.5%	2.04	-0.2
COc1ccc(C(=O)/C(C)=N/O)cc1OC	-15.6	-1.75	-0.59	90.5%	88.6%	1.42	2.98
